# SENP1 inh: human SENP1 catalytic domain inhibitors, primary screen, biochemical, FRET, uHTS | Sentrin-specific protease 1 (Homo sapiens), Q9P0U3 | AID 624204, 2012 | inhibition, % at 10 µM | recombinant SENP1 catalytic domain, CyPet-SUMO1-YPet FRET cleavage | 360,000 compounds, 0.21% hits;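 active = inhibition at least 30% at 10 µM, raw YFP signal under a set limit, fluorescence ratio 0.5 to 1.5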;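 note: 0% = enzyme with DMSO and 100% = no enzyme wells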
# Target sequence (Q9P0U3 419-644 limits assumed): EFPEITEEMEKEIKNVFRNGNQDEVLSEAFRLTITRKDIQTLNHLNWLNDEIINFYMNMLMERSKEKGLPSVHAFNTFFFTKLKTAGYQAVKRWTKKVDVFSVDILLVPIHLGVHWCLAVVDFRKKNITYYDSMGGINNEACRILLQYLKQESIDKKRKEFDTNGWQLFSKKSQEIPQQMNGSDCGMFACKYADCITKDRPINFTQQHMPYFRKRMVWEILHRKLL
#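 Test system: recombinant human SENP1 catalytic domain, His6-tagged / Medium: pH 8 Tris buffer with EDTA, NaCl, BME, BSA, NP40, catalase / Also added: SUMO1 FRET substrate flanked by Cypet and Ypet, 25 nM / Times: 50 min reaction at room temperature / Signal: FRET, CFP and YFP emission / Control set: no-enzyme low control and enzyme-plus-DMSO high control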
# SENP8 block-1: SENP8 protease inhibitors, primary screen, biochemical, luminescence | purified SENP8, Z-RLRGG-aminoluciferin cleavage | inhibition, % at 10 µM | 330,000 compounds, 1.2% hits | AID 2540, 2010; in the data active = inhibition above about 50%
# NRP1-CendR mod: modulators of CendR peptide binding to NRP-1, primary screen, biochemical, fluorescence polarization, uHTS | inhibition, % at 25 µM | AID 602438, 2012 | FAM-RPARPAR peptide binding to NRP-1 | 360,000 compounds, 0.85% hits;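 active = inhibition or corrected inhibition above about 18%, plus a signal ratio from 0.5 to 1.5, limit read from the data, passing the limit was not always enough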
# SENP7 inh: SENP7 protease inhibitors, primary screen, biochemical, luminescence, uHTS; Sentrin-specific protease 7 (Homo sapiens), Q9BQF6; AID 434973, 2010; inhibition, % at 5 µM; recombinant SENP7, Z-RLRGG-aminoluciferin luminescence, 40 min; 330,000 compounds, 1.5% hits;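 active = inhibition above about 50% at the single test dose, limit read from the data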;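 note: plate controls were DMSO with enzyme for no effect and no enzyme buffer wells for full effect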
# SENP8 block-2: human SENP8 protease inhibitors, primary screen, biochemical, fluorescence, Nedd8 protein substrate, uHTS. recombinant SENP8. inhibition, % at 20 µM. 360,000 compounds, 0.64% hits; in the data active = inhibition mostly above about 40%, no sharp cut-off; inactive = mostly below about 27%
# SENP6 block: SENP6 protease inhibitors, primary screen, biochemical, luminescence, uHTS; Recombinant SENP6 catalytic domain, aminoluciferin luminescence; inhibition, % at 10 µM; 330,000 compounds, 1.8% hits;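 active = inhibition above about 50% at the single tested dose, limit read from the data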;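 note: plate controls were DMSO wells with enzyme for no effect and DMSO wells lacking enzyme for full effect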
# SENP8 confirm: SENP8 protease inhibitors, retest, confirmation, biochemical, luminescence, single concentration; AID 488912, 2010; shares compounds with SENP7 inh; inhibition, % at 12.5 µM; Recombinant SENP8, Z-RLRGG-aminoluciferin luminescence, 60 min; 6,200 compounds, 40% hits;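 active = mean inhibition across replicates above about 50%, limit read from the data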
# SENP6 confirm: SENP6 protease inhibitors, confirmation, biochemical, luminescence, single concentration | shares compounds with SENP7 inh | 6,200 compounds, 58% hits | recombinant SENP6, Z-RLRGG-aminoluciferin luminescence | AID 488915, 2010 | inhibition, % at 12.5 µM
# SENP7 confirm: SENP7 protease inhibitors, retest, confirmation, biochemical, luminescence, single concentration; shares compounds with SENP7 inh; recombinant SENP7, Z-RLRGG-aminoluciferin luminescence, 40 min; inhibition, % at 12.5 µM; AID 488917, 2010; 6,200 compounds, 69% hits
# Casp3 select: caspase-3 protease inhibitors, confirmation, selectivity assay for SENP inhibitor project, biochemical, single concentration | shares compounds with SENP7 inh | purified caspase-3, Z-DEVD-aminoluciferin luminescence, 60 min | inhibition, % at 12.5 µM | 6,200 compounds, 60% hits | AID 488918, 2010;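 active = mean inhibition above about 50%, limit read from the data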;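 note: plate controls were enzyme with DMSO for no effect and wells without caspase-3 for full effect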
# Target sequence (P42574 28-227 limits assumed): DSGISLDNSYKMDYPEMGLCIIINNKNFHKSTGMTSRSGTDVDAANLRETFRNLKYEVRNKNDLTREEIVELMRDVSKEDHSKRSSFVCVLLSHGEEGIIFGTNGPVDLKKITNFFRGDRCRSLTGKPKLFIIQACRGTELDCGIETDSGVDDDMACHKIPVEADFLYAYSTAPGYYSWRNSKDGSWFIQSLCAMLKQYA
# SENP luc ctr: counter-screen for SENP inhibitors: luminescence interference; Pre-incubated SENP8/Z-RLRGG-aminoluciferin, luciferase luminescence interference; 6,200 compounds, 39% hits; inhibition, % at 12.5 µM; shares compounds with SENP7 inh;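 active = mean inhibition above about 50% when retested at one dose, limit read from the data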;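 note: plate controls were DMSO wells with completed reaction for no effect and substrate without enzyme for full effect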
# * = called active by the depositor; x = not tested or not shown. This is a sample that favours compounds with a hit; in the whole collection about 3.3% have one here.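 Rule for the calls, unless noted: active = mean inhibition above about 50% in the one-dose retest (limit read from the data); inactive = the rest.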
SMILES,SENP1 inh,SENP8 block-1,NRP1-CendR mod,SENP7 inh,SENP8 block-2,SENP6 block,SENP8 confirm,SENP6 confirm,SENP7 confirm,Casp3 select,SENP luc ctr
O=c1[nH]c(=S)[nH]c2c1[C@H](CCc1cccc(Cl)c1)O[C@H](C1CCCC1)C2,-1,x,5,x,8,x,x,x,x,x,x
CCN(CC)S(=O)(=O)c1ccc(SCC(=O)c2c(N)n(C3CC3)c(=O)[nH]c2=O)nc1,2,x,-1,x,16,x,x,x,x,x,x
O=S(=O)(C(=CNc1ccccc1)S(=O)(=O)c1ccccc1)c1ccccc1,4,-1,2,-3,7,-20,x,x,x,x,x
COc1cccc(OCc2nc3ncc(Br)cc3[nH]2)c1,-2,-3,-15,2,5,1,x,x,x,x,x
O=C(Nc1ccc(CSc2ccccc2)cc1)c1ccco1,2,69*,-7,89*,0,84*,7,63*,95*,72*,38
Nc1ccc2nc(-c3ccccc3)cnc2c1,-39,52*,45,42,-369,67*,41,68*,88*,74*,71*
Nc1cccc2cc(-c3ccccc3)oc12,-3,36,-7,48,-497,55*,34,35,72*,32,53*
Cc1ccc(-c2cc(C(=O)Nc3cccnc3)[nH]n2)c(O)c1C,-2,93*,-19,95*,24,98*,96*,97*,101*,90*,96*
Cc1ccccc1NC(=O)Nc1cnccn1,0,-3,-13,9,-6,-2,x,x,x,x,x
O=[N+]([O-])c1ccc(/C=N/Nc2ncccc2[N+](=O)[O-])s1,9,27,-5,91*,33,41,23,22,19,35,6
CC(O)C(=O)N/N=C/c1cccc2ccccc12 (configuration not stated),-1,x,11,x,-2,x,x,x,x,x,x
CC(C)n1ncc2c(C(=O)NCC(=O)Nc3ccccc3Br)cc(C3CC3)nc21,0,-16,15,-10,-490,-3,x,x,x,x,x
COc1ccc(-c2ccc(C(=O)NC3CCCCC3)c3occc23)c(C)c1,0,x,-6,x,-208,x,x,x,x,x,x
O=C(N=Nc1c(O)[nH]c2ccccc12)c1ccco1,2,24,6,62*,20,60*,49,46,83*,80*,33
CC(C)c1ccc(NC2CCCN(C(=O)CN3CCCCC3=O)C2)cc1 (configuration not stated),0,x,1,x,10,x,x,x,x,x,x
COc1cc2nc(Nc3ccc(F)cc3)nc(N)c2cc1OC,0,51*,2,67*,-321,63*,66*,63*,90*,61*,70*
Cc1noc(C)c1NC(=O)Nc1ccc2c(c1)C(=O)N([C@H](C)CO)C[C@H](C)[C@@H](CN(C)C(=O)Nc1ccc3c(c1)OCO3)O2,-2,7,5,-8,8,17,x,x,x,x,x
